Test results: BindingDB's records for doi:10.1021/jm990049j (Dupont Pharmaceuticals, 2000)

target: Integrin alpha-IIb/beta-3 (Homo sapiens, UniProt P08514+P05106); assay: Inhibition of aggregation of human gel-purified platelets (GPIIbIIIa GPP)
How it was run: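 Human platelets from healthy-volunteer platelet-rich plasma were gel-purified on sepharose and used at 2×10^8 platelets/mL with 1 mM CaCl2 and 1 mg/mL fibrinogen. Aggregation was measured with or without compound at several concentrations and IC50 calculated. Values are single determinations.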

Chain of Integrin alpha-IIb/beta-3 (P05106 27-788 limits assumed): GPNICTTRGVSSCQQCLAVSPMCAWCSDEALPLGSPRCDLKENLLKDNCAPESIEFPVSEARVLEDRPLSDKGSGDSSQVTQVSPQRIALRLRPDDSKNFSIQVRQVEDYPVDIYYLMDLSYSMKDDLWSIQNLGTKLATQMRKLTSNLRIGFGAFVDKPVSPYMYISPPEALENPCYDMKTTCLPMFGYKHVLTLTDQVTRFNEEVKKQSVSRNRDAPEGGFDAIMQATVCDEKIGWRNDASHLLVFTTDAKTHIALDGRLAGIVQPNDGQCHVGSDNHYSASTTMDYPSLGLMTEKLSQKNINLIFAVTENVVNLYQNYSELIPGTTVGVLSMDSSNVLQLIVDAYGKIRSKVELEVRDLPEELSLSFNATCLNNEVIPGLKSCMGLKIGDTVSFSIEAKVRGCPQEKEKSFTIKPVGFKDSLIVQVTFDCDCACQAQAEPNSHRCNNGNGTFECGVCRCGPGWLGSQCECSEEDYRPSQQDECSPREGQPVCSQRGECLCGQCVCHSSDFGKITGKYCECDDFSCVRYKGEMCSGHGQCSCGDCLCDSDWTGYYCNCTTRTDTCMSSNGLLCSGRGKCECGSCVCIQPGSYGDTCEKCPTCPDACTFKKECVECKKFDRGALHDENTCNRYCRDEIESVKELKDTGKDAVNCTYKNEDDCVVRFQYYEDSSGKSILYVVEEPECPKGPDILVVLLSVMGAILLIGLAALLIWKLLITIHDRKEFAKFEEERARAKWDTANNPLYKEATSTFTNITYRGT
Chain of Integrin alpha-IIb/beta-3 (P08514 32-887 limits assumed): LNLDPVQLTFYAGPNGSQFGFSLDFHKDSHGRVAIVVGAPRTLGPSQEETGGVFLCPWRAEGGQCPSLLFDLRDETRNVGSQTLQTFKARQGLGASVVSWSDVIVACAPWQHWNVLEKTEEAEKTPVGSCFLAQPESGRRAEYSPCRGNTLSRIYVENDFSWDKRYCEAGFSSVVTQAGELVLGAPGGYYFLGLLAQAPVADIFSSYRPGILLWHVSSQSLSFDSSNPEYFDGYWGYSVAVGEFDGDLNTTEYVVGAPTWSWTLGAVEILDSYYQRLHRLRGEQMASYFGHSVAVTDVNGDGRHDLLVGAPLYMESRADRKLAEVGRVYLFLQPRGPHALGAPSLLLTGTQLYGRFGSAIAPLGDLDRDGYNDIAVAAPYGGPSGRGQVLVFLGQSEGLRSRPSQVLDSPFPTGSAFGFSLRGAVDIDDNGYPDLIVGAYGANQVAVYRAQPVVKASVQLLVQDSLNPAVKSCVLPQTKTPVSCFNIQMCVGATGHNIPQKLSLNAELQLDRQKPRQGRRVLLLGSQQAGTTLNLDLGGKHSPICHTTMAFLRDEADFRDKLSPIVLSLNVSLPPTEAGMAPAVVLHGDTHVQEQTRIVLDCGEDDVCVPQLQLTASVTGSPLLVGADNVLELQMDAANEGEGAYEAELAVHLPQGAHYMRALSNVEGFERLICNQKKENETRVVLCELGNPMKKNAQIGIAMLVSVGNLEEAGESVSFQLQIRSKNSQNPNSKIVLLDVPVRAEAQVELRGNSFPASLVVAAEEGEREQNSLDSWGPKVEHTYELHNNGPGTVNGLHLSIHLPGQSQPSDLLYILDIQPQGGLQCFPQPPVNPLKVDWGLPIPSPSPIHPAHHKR
Chain of Integrin alpha-IIb/beta-3 (P08514 891-1039 limits assumed): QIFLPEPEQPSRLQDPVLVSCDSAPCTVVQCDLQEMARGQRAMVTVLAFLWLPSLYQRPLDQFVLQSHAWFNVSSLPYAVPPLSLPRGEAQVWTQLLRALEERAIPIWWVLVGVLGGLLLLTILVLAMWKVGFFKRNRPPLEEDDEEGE

SMILES | IC50 [nM]
Cc1cccc(C)c1S(=O)(=O)N[C@@H](CNC(=O)c1ccc2c(cnn2CCCNc2ncc[nH]2)c1)C(=O)O [2-(2,6-Dimethyl-benzenesulfonylamino)-3-({1-[3-(1H-imidazol-2-ylamino)-propyl]-1H-indazole-5-carbonyl}-amino)-propionic acid] | 74
Cc1cc(-c2ccccc2)cc(C)c1S(=O)(=O)N[C@@H](CNC(=O)c1ccc2c(cnn2CCCNc2ncc[nH]2)c1)C(=O)O [2-(3,5-Dimethyl-biphenyl-4-sulfonylamino)-3-({1-[3-(1H-imidazol-2-ylamino)-propyl]-1H-indazole-5-carbonyl}-amino)-propionic acid] | 74
O=C(NC[C@H](NS(=O)(=O)c1ccc(Cl)cc1)C(=O)O)c1ccc2c(cnn2CCCNc2ncc[nH]2)c1 [2-(4-Chloro-benzenesulfonylamino)-3-({1-[3-(1H-imidazol-2-ylamino)-propyl]-1H-indazole-5-carbonyl}-amino)-propionic acid] | 260
O=C(NC[C@H](NS(=O)(=O)c1ccc(-c2ccccc2)cc1)C(=O)O)c1ccc2c(cnn2CCCNc2ncc[nH]2)c1 [2-(Biphenyl-4-sulfonylamino)-3-({1-[3-(1H-imidazol-2-ylamino)-propyl]-1H-indazole-5-carbonyl}-amino)-propionic acid] | 130
CCCCS(=O)(=O)N[C@@H](CNC(=O)c1ccc2c(cnn2CCCNc2ccccn2)c1)C(=O)O [2-(Butane-1-sulfonylamino)-3-({1-[3-(pyridin-2-ylamino)-propyl]-1H-indazole-5-carbonyl}-amino)-propionic acid] | 9000
O=C(NC[C@H](NS(=O)(=O)c1ccccc1)C(=O)O)c1ccc2c(cnn2CCCNc2ncc[nH]2)c1 [2-Benzenesulfonylamino-3-({1-[3-(1H-imidazol-2-ylamino)-propyl]-1H-indazole-5-carbonyl}-amino)-propionic acid] | 34
O=C(NC[C@H](NS(=O)(=O)c1ccccc1)C(=O)O)c1ccc2c(cnn2CCCNc2ccccn2)c1 [2-Benzenesulfonylamino-3-({1-[3-(pyridin-2-ylamino)-propyl]-1H-indazole-5-carbonyl}-amino)-propionic acid] | 290
CC(C)COC(=O)N[C@@H](CNC(=O)c1ccc2c(cnn2CCCNc2ccccn2)c1)C(=O)O [2-Isobutoxycarbonylamino-3-({1-[3-(pyridin-2-ylamino)-propyl]-1H-indazole-5-carbonyl}-amino)-propionic acid] | 25000
Cc1cc(C)c(S(=O)(=O)N[C@@H](CNC(=O)c2ccc3c(cnn3CCC(=O)Nc3ncc[nH]3)c2)C(=O)O)c(C)c1 [3-({1-[2-(1H-Imidazol-2-ylcarbamoyl)-ethyl]-1H-indazole-5-carbonyl}-amino)-2-(2,4,6-trimethyl-benzenesulfonylamino)-propionic acid] | 4000
COc1ccc(S(=O)(=O)N[C@@H](CNC(=O)c2ccc3c(cnn3CCCNc3ncc[nH]3)c2)C(=O)O)cc1 [3-({1-[3-(1H-Imidazol-2-ylamino)-propyl]-1H-indazole-5-carbonyl}-amino)-2-(4-methoxy-benzenesulfonylamino)-propionic acid] | 410
O=C(NC[C@H](NS(=O)(=O)c1ccc(C(F)(F)F)cc1)C(=O)O)c1ccc2c(cnn2CCCNc2ncc[nH]2)c1 [3-({1-[3-(1H-Imidazol-2-ylamino)-propyl]-1H-indazole-5-carbonyl}-amino)-2-(4-trifluoromethyl-benzenesulfonylamino)-propionic acid] | 4400
Cc1cc(C)c(S(=O)(=O)N[C@@H](CNC(=O)c2ccc3c(cnn3CCCNC3=NCCN3)c2)C(=O)O)c(C)c1 [3-({1-[3-(4,5-Dihydro-1H-imidazol-2-ylamino)-propyl]-1H-indazole-5-carbonyl}-amino)-2-(2,4,6-trimethyl-benzenesulfonylamino)-propionic acid] | 57
Cc1cc(C)c(S(=O)(=O)N[C@@H](CNC(=O)c2ccc3c(cnn3CCCNc3ccccn3)c2)C(=O)O)c(C)c1 [3-({1-[3-(Pyridin-2-ylamino)-propyl]-1H-indazole-5-carbonyl}-amino)-2-(2,4,6-trimethyl-benzenesulfonylamino)-propionic acid] | 220

Now from value to molecule:

IC50 [nM] | SMILES
5000 | Cc1cc(C)c(S(=O)(=O)N[C@H](CNC(=O)c2ccc3c(cnn3CCCNc3ncc[nH]3)c2)C(=O)O)c(C)c1
12 | O=C(NC[C@H](NS(=O)(=O)c1c(Cl)cccc1Cl)C(=O)O)c1ccc2c(cnn2CCCNc2ncc[nH]2)c1 [2-(2,6-Dichloro-benzenesulfonylamino)-3-({1-[3-(1H-imidazol-2-ylamino)-propyl]-1H-indazole-5-carbonyl}-amino)-propionic acid]
790 | O=C(NC[C@H](NS(=O)(=O)c1ccc(Cl)c(Cl)c1)C(=O)O)c1ccc2c(cnn2CCCNc2ncc[nH]2)c1 [2-(3,4-Dichloro-benzenesulfonylamino)-3-({1-[3-(1H-imidazol-2-ylamino)-propyl]-1H-indazole-5-carbonyl}-amino)-propionic acid]
400 | CC(=O)Nc1ccc(S(=O)(=O)N[C@@H](CNC(=O)c2ccc3c(cnn3CCCNc3ncc[nH]3)c2)C(=O)O)cc1 [2-(4-Acetylamino-benzenesulfonylamino)-3-({1-[3-(1H-imidazol-2-ylamino)-propyl]-1H-indazole-5-carbonyl}-amino)-propionic acid]
2000 | CC(C)(C)c1ccc(S(=O)(=O)N[C@@H](CNC(=O)c2ccc3c(cnn3CCCNc3ncc[nH]3)c2)C(=O)O)cc1 [2-(4-tert-Butyl-benzenesulfonylamino)-3-({1-[3-(1H-imidazol-2-ylamino)-propyl]-1H-indazole-5-carbonyl}-amino)-propionic acid]
1000 | O=C(N[C@@H](CNC(=O)c1ccc2c(cnn2CCCNc2ncc[nH]2)c1)C(=O)O)OCc1ccccc1 [2-Benzyloxycarbonylamino-3-({1-[3-(1H-imidazol-2-ylamino)-propyl]-1H-indazole-5-carbonyl}-amino)-propionic acid]
> 10000 | O=C(N[C@@H](CNC(=O)c1ccc2c(cnn2CCCNc2ccccn2)c1)C(=O)O)OCc1ccccc1 [2-Benzyloxycarbonylamino-3-({1-[3-(pyridin-2-ylamino)-propyl]-1H-indazole-5-carbonyl}-amino)-propionic acid]
66 | Cc1cc(C)c(S(=O)(=O)N[C@@H](CNC(=O)c2ccc3c(cnn3CCCNC3=NCCCN3)c2)C(=O)O)c(C)c1 [3-({1-[3-(1,4,5,6-Tetrahydro-pyrimidin-2-ylamino)-propyl]-1H-indazole-5-carbonyl}-amino)-2-(2,4,6-trimethyl-benzenesulfonylamino)-propionic acid]
21 | Cc1cc(C)c(S(=O)(=O)N[C@@H](CNC(=O)c2ccc3c(cnn3CCCNc3ncc[nH]3)c2)C(=O)O)c(C)c1 [3-({1-[3-(1H-Imidazol-2-ylamino)-propyl]-1H-indazole-5-carbonyl}-amino)-2-(2,4,6-trimethyl-benzenesulfonylamino)-propionic acid]
39 | O=C(NC[C@H](NS(=O)(=O)c1cccc2ccccc12)C(=O)O)c1ccc2c(cnn2CCCNc2ncc[nH]2)c1 [3-({1-[3-(1H-Imidazol-2-ylamino)-propyl]-1H-indazole-5-carbonyl}-amino)-2-(naphthalene-1-sulfonylamino)-propionic acid]
81 | O=C(NC[C@H](NS(=O)(=O)c1ccc2ccccc2c1)C(=O)O)c1ccc2c(cnn2CCCNc2ncc[nH]2)c1 [3-({1-[3-(1H-Imidazol-2-ylamino)-propyl]-1H-indazole-5-carbonyl}-amino)-2-(naphthalene-2-sulfonylamino)-propionic acid]
83 | Cc1ccc(S(=O)(=O)N[C@@H](CNC(=O)c2ccc3c(cnn3CCCNc3ncc[nH]3)c2)C(=O)O)cc1 [3-({1-[3-(1H-Imidazol-2-ylamino)-propyl]-1H-indazole-5-carbonyl}-amino)-2-(toluene-4-sulfonylamino)-propionic acid]
36000 | Cc1cc(C)c(NS(=O)(=O)N[C@@H](CNC(=O)c2ccc3c(cnn3CCCNc3ccccn3)c2)C(=O)O)c(C)c1 [3-[1-[3-(N-Pyridin-2ylamino)propyl]indazol-5-ylcarbonylamino]-2(S)-(2,4,6-trimethylphenylaminosulfonylamino) propionic acid]
7800 | O=C(NC[C@H](NS(=O)(=O)Nc1ccccc1)C(=O)O)c1ccc2c(cnn2CCCNc2ccccn2)c1 [3-[1-[3-(N-Pyridin-2ylamino)propyl]indazol-5-ylcarbonylamino]-2(S)-(phenylaminosulfonylamino) propionic acid]
8100 | O=C(NC[C@H](NS(=O)(=O)NCc1ccccc1)C(=O)O)c1ccc2c(cnn2CCCNc2ccccn2)c1 [3-[1-[3-(N-Pyridin-2ylamino)propyl]indazol-5-ylcarbonylamino]-2(S)-(phenylmethylaminosulfonylamino) propionic acid]
41000 | Cc1cc(C)c(S(=O)(=O)N[C@@H](CC(=O)Nc2ccc3c(cnn3CCCNc3ccccn3)c2)C(=O)O)c(C)c1 [N-{1-[3-(Pyridin-2-ylamino)-propyl]-1H-indazol-5-yl}-2-(2,4,6-trimethyl-benzenesulfonylamino)-succinamic acid]
